The values that follow come from ChEMBL document CHEMBL1127016, “Inhibitors of the protease from human immunodeficiency virus: synthesis, enzyme inhibition, and antiviral activity of a series of compounds containing the dihydroxyethylene transition-state isostere” (J Med Chem, 1993).

As usually defined, the Ki is the dissociation constant of the complex between target and ligand, obtained from inhibition or displacement. For orientation: Inhibition means the share of the control response that was lost under treatment. By inhibition is commonly meant the change of the read-out against control, counted positive when it falls.

The target of one experiment is Human immunodeficiency virus type 1 protease (Human immunodeficiency virus 1, UniProt Q72874). As to the kind of experiment: Inhibition of HIV-1 protease in vitro.
Details: not given
An outline of the steps:
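Recombinant HIV-1 protease refolded from E. coli inclusion bodies; substrate peptide H-Val-Ser-Gln-Asn-Tyr-Pro-Ile-Val-OH at 2.5 mM. 30 °C, 100 mM sodium acetate pH 5.5 (MOPS for pH 7), 10% glycerol, 5% ethylene glycol, 0.1% NP-40. Inhibitor added before enzyme, five to seven concentrations; stopped at 30 min with TFA, HPLC; Ki from Dixon plots.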
`CC(C)[C@@H](C(=O)N[C@H]1c2ccccc2CC1O)[C@@H](O)[C@H](O)[C@H](CC1CCCCC1)NC(=O)c1ccccc1` (stereo not given in full) gave a Ki of 16 nM.

As to `CCC(C)[C@H](NC(=O)[C@H](C(C)C)[C@@H](O)[C@H](O)C(CC1CCCCC1)NC(=O)c1ccccc1OCSc1ccccc1)C(=O)NCc1nc2ccccc2[nH]1` (stereo not given in full), the affinity corresponds to a Ki of 5 nM.

On to `CC(C)[C@@H](C(=O)N[C@H]1c2ccccc2CC1O)[C@@H](O)[C@H](O)[C@H](CC1CCCCC1)NC(=O)c1ncccc1OCCOc1ccccc1` (stereo not given in full), for which the Ki was above 200 nM.

For the compound `CCC(C)[C@H](NC(=O)[C@H](C(C)C)[C@@H](O)[C@H](O)[C@H](CC1CCCCC1)NC(=O)c1ncccc1OCCOCCOC)C(=O)NCc1nc2ccccc2[nH]1` (stereo not given in full), the Ki came to 100 nM.

With `CCC(C)[C@H](NC(=O)[C@H](C(C)C)[C@@H](O)[C@H](O)C(CC1CCCCC1)NC(=O)c1ccccc1OCCOCCOCCOC)C(=O)NCc1nc2ccccc2[nH]1` (stereo not given in full), the affinity corresponds to a Ki of 10 nM.

`CC(C)[C@@H](C(=O)N[C@H]1c2ccccc2CC1O)[C@@H](O)[C@H](O)C(CC1CCCCC1)NC(=O)c1ncccc1OCSc1ccccc1` (stereo not given in full) returned an inhibition constant (Ki) of 600 nM.

For the compound `CCC(C)[C@H](NC(=O)[C@H](C(C)C)[C@@H](O)[C@H](O)[C@H](CC1CCCCC1)NC(=O)c1ccccc1OCCOc1ccccc1)C(=O)NCc1nc2ccccc2[nH]1` (stereo not given in full), the Ki came to 8 nM.

`CC(C)[C@@H](C(=O)N[C@H]1c2ccccc2CC1O)[C@@H](O)[C@H](O)[C@H](CC1CCCCC1)NC(=O)CCOCCOc1ccccc1` (stereo not given in full) yielded a Ki above 200 nM.

`COCCOCCOCCOc1cccnc1C(=O)NC(CC1CCCCC1)[C@@H](O)[C@H](O)[C@H](C(=O)N[C@H]1c2ccccc2CC1O)C(C)C` (stereo not given in full): the Ki was above 200 nM.

The compound `CCC(C)[C@H](NC(=O)[C@H](C(C)C)[C@@H](O)[C@H](O)C(CC1CCCCC1)NC(=O)c1ncccc1OCCOCCOCCOC)C(=O)NCc1nc2ccccc2[nH]1` (stereo not given in full) gave a Ki of 100 nM.

For the compound `COCCOCCOCCOc1ccccc1C(=O)NC(CC1CCCCC1)[C@@H](O)[C@H](O)[C@H](C(=O)N[C@H]1c2ccccc2CC1O)C(C)C` (stereo not given in full), the Ki was above 200 nM.

In turn, `CC[C@H](C)[C@H](NC(=O)[C@H](C(C)C)[C@@H](O)[C@H](O)[C@H](CC1CCCCC1)NC(=O)c1ccccc1)C(=O)NCc1nc2ccccc2[nH]1` had a Ki of 36 nM.

Consider `CC[C@H](C)[C@H](NC(=O)[C@H](C(C)C)[C@@H](O)[C@H](O)[C@H](CC1CCCCC1)NC(=O)C1CCCCC1)C(=O)NCc1ccccn1`, for which the Ki is 22 nM.

With `COCCOCCOc1cccnc1C(=O)N[C@@H](CC1CCCCC1)[C@@H](O)[C@H](O)[C@H](C(=O)N[C@H]1c2ccccc2CC1O)C(C)C` (stereo not given in full), the Ki was above 200 nM.

The compound `COCCOCCOc1ccccc1C(=O)N[C@@H](CC1CCCCC1)[C@@H](O)[C@H](O)[C@H](C(=O)N[C@H]1c2ccccc2CC1O)C(C)C` (stereo not given in full) came in with a Ki of 200 nM.

The compound `CCC(C)[C@H](NC(=O)[C@H](C(C)C)[C@@H](O)[C@H](O)[C@H](CC1CCCCC1)NC(=O)CCOCCOc1ccccc1)C(=O)NCc1nc2ccccc2[nH]1` (stereo not given in full) returned a Ki of 4 nM.

As to `CC(C)[C@@H](C(=O)N[C@H]1c2ccccc2CC1O)[C@@H](O)[C@H](O)C(CC1CCCCC1)NC(=O)c1ccccc1OCSc1ccccc1` (stereo not given in full), the Ki was 200 nM.

In turn, `CCC(C)[C@H](NC(=O)[C@H](C(C)C)[C@@H](O)[C@H](O)C(CC1CCCCC1)NC(=O)c1ncccc1OCSc1ccccc1)C(=O)NCc1nc2ccccc2[nH]1` (stereo not given in full) returned a Ki of 140 nM.

In turn, `CC(C)[C@@H](C(=O)N[C@H]1c2ccccc2CC1O)[C@@H](O)[C@H](O)[C@H](CC1CCCCC1)NC(=O)c1ccccc1OCCOc1ccccc1` (stereo not given in full) showed a Ki above 200 nM.

`CCC(C)[C@H](NC(=O)[C@H](C(C)C)[C@@H](O)[C@H](O)[C@H](CC1CCCCC1)NC(=O)c1ncccc1OCCOc1ccccc1)C(=O)NCc1nc2ccccc2[nH]1` (stereo not given in full) displayed a Ki above 200 nM.

Take `CCC(C)[C@H](NC(=O)[C@H](C(C)C)[C@@H](O)[C@H](O)C(CC1CCCCC1)NC(=O)C(Cc1c[nH]cn1)NC(=O)COc1cccc2ccccc12)C(=O)NCc1ccccn1` (stereo not given in full): the Ki was below 1 nM.

Regarding `CCC(C)[C@H](NC(=O)[C@H](C(C)C)[C@@H](O)[C@H](O)[C@H](CC1CCCCC1)NC(=O)c1ccc(C)cc1OCCOc1ccccc1)C(=O)NCc1nc2ccccc2[nH]1` (stereo not given in full), the Ki amounted to 48 nM.

Take `CCC(C)[C@H](NC(=O)[C@H](C(C)C)[C@@H](O)[C@H](O)[C@H](CC1CCCCC1)NC(=O)c1ccccc1OCCOCCOC)C(=O)NCc1nc2ccccc2[nH]1` (stereo not given in full): the Ki came to 5 nM.

In a further experiment the test system is Vaccinia virus. As to the kind of experiment: Anti viral activity against vaccinia virus in CV-1 (monkey kidney) cells. The class given is functional, Orthopoxvirus vaccinia. Set-up: concentration or dose not given beside the values.
Details: not given
As to `CCC(C)[C@H](NC(=O)[C@H](C(C)C)[C@@H](O)[C@H](O)[C@H](CC1CCCCC1)NC(=O)c1ncccc1OCCOCCOC)C(=O)NCc1nc2ccccc2[nH]1` (stereo not given in full), the Inhibition is 0%.

Compound `CCC(C)[C@H](NC(=O)[C@H](C(C)C)[C@@H](O)[C@H](O)[C@H](CC1CCCCC1)NC(=O)c1ccccc1OCCOc1ccccc1)C(=O)NCc1nc2ccccc2[nH]1` (stereo not given in full) displayed an Inhibition of 86%.

For `CCC(C)[C@H](NC(=O)[C@H](C(C)C)[C@@H](O)[C@H](O)[C@H](CC1CCCCC1)NC(=O)CCOCCOc1ccccc1)C(=O)NCc1nc2ccccc2[nH]1` (stereo not given in full), the Inhibition was found to be 65%.

The compound `CCC(C)[C@H](NC(=O)[C@H](C(C)C)[C@@H](O)[C@H](O)[C@H](CC1CCCCC1)NC(=O)c1ncccc1OCCOc1ccccc1)C(=O)NCc1nc2ccccc2[nH]1` (stereo not given in full) returned an Inhibition of 0%.

The compound `CCC(C)[C@H](NC(=O)[C@H](C(C)C)[C@@H](O)[C@H](O)[C@H](CC1CCCCC1)NC(=O)c1ccc(C)cc1OCCOc1ccccc1)C(=O)NCc1nc2ccccc2[nH]1` (stereo not given in full) came in with an Inhibition of 48%.

Turning to `CCC(C)[C@H](NC(=O)[C@H](C(C)C)[C@@H](O)[C@H](O)[C@H](CC1CCCCC1)NC(=O)c1ccccc1OCCOCCOC)C(=O)NCc1nc2ccccc2[nH]1` (stereo not given in full), the Inhibition is given as 56%.

In a further experiment the test system is Vaccinia virus. As to the kind of experiment: Anti viral activity against vaccinia virus in CV-1 (monkey kidney) cells at 1 uM. The class given is functional. As to conditions: Orthopoxvirus vaccinia, CV-1, in Primates.
`CCC(C)[C@H](NC(=O)[C@H](C(C)C)[C@@H](O)[C@H](O)C(CC1CCCCC1)NC(=O)c1ccccc1OCSc1ccccc1)C(=O)NCc1nc2ccccc2[nH]1` (stereo not given in full) came in with an inhibition at 1 µM of 86%.

As to `CCC(C)[C@H](NC(=O)[C@H](C(C)C)[C@@H](O)[C@H](O)C(CC1CCCCC1)NC(=O)c1ccccc1OCCOCCOCCOC)C(=O)NCc1nc2ccccc2[nH]1` (stereo not given in full), the inhibition at 1 µM is 65%.

`CC(C)[C@@H](C(=O)N[C@H]1c2ccccc2CC1O)[C@@H](O)[C@H](O)C(CC1CCCCC1)NC(=O)c1ncccc1OCSc1ccccc1` (stereo not given in full) gave an inhibition at 1 µM of 0%.

In turn, `CCC(C)[C@H](NC(=O)[C@H](C(C)C)[C@@H](O)[C@H](O)C(CC1CCCCC1)NC(=O)c1ncccc1OCCOCCOCCOC)C(=O)NCc1nc2ccccc2[nH]1` (stereo not given in full) came in with an inhibition at 1 µM of 0%.

In turn, `CC(C)[C@@H](C(=O)N[C@H]1c2ccccc2CC1O)[C@@H](O)[C@H](O)C(CC1CCCCC1)NC(=O)c1ccccc1OCSc1ccccc1` (stereo not given in full) had an inhibition at 1 µM of 0%.

Regarding `CCC(C)[C@H](NC(=O)[C@H](C(C)C)[C@@H](O)[C@H](O)C(CC1CCCCC1)NC(=O)c1ncccc1OCSc1ccccc1)C(=O)NCc1nc2ccccc2[nH]1` (stereo not given in full), the inhibition at 1 µM was 0%.
